These results are taken from ChEMBL document CHEMBL1944511, “Bakuchiol derivatives as novel and potent cytotoxic agents: a report” (Eur J Med Chem, 2012).

Holding throughout (type): functional
The test system of experiment [1] is A549. Nature of the experiment: Growth inhibition of human A549 cells at 50 uM after 48 hrs by sulpharhodamine B assay. The following applies: A549, 48 h, read-out: GI. An outline of the steps:
(§1)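 This is the SRB protein-stain assay on adherent cells in RPMI-1640/MEM with 10% FCS. Each compound in DMSO (vehicle <0.2%) was applied at a single fixed concentration for 48 h. Cells were fixed with TCA and stained with SRB, and the dye was solubilised in Tris and read at 570/620 nm. Percent growth inhibition is relative to vehicle-treated controls, reported as mean ± SD of three experiments run in triplicate.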

Experiment [2] has as its system HEp-2. Nature of the experiment: Growth inhibition of human Hep2 cells at 30 uM after 48 hrs by sulpharhodamine B assay. The settings on record: HEp-2, 48 h, read-out: GI. Put shortly: as §1
Experiment [3] relates to THP-1. Description: Growth inhibition of human THP1 cells at 30 uM after 48 hrs by sulpharhodamine B assay. The settings on record: THP-1, 48 h, read-out: GI. An outline of the steps: (§2)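 Cells grown in RPMI-1640/MEM with 10% FCS, penicillin/streptomycin, 37 °C, 5% CO2. Seeded in 96-well plates, allowed to adhere overnight, then exposed 48 h to analogs in DMSO (vehicle <0.2% in controls). TCA-fixed, stained with 0.4% SRB in 1% acetic acid, dye solubilized in 10 mM Tris base, OD 570 nm (ref 620 nm). Mean ± SD of three experiments run in triplicate.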

Experiment [4] has as its system OVCAR-5. Description: Growth inhibition of human OVCAR5 cells at 50 uM after 48 hrs by sulpharhodamine B assay. The settings on record: OVCAR-5, 48 h, read-out: GI. Put shortly: as §1
The subject of experiment [5] is HeLa. Nature of the experiment: Growth inhibition of human HeLa cells at 30 uM after 48 hrs by sulpharhodamine B assay. The following applies: read-out: GI. Put shortly: as §1
Experiment [6] has as its system PC-3. Nature of the experiment: Growth inhibition of human PC3 cells at 50 uM after 48 hrs by sulpharhodamine B assay. The following applies: PC-3, 48 h, read-out: GI. An outline of the steps: as §2
The test system of experiment [7] is OVCAR-5. Nature of the experiment: Growth inhibition of human OVCAR5 cells at 30 uM after 48 hrs by sulpharhodamine B assay. The settings on record: OVCAR-5, 48 h, read-out: GI. An outline of the steps: as §1
Experiment [8] concerns A549. Description: Growth inhibition of human A549 cells at 30 uM after 48 hrs by sulpharhodamine B assay. The following applies: A549, 48 h, read-out: GI. Put shortly: as §1
Experiment [9] relates to MCF7. Description: Growth inhibition of human MCF7 cells at 50 uM after 48 hrs by sulpharhodamine B assay. The following applies: MCF7, 48 h, read-out: GI. Put shortly:
as §1

Experiment [10] relates to IMR-32. Nature of the experiment: Growth inhibition of human IMR32 cells at 50 uM after 48 hrs by sulpharhodamine B assay. The following applies: IMR-32, 48 h, read-out: GI. An outline of the steps:
as §1

The test system of experiment [11] is IMR-32. Description: Growth inhibition of human IMR32 cells at 30 uM after 48 hrs by sulpharhodamine B assay. The settings on record: IMR-32, 48 h, read-out: GI. Put shortly: as §1
In experiment [12] the test system is THP-1. Description: Growth inhibition of human THP1 cells at 50 uM after 48 hrs by sulpharhodamine B assay. The settings on record: THP-1, 48 h, read-out: GI. Put shortly: as §2
Experiment [13] concerns HeLa. Description: Growth inhibition of human HeLa cells at 50 uM after 48 hrs by sulpharhodamine B assay. The following applies: read-out: GI. An outline of the steps: as §1
Experiment [14] has as its system MCF7. Nature of the experiment: Growth inhibition of human MCF7 cells at 30 uM after 48 hrs by sulpharhodamine B assay. The settings on record: MCF7, 48 h, read-out: GI. Put shortly: as §1
Experiment [15] relates to PC-3. Nature of the experiment: Growth inhibition of human PC3 cells at 30 uM after 48 hrs by sulpharhodamine B assay. The following applies: PC-3, 48 h, read-out: GI. An outline of the steps:
as §2

Experiment [16] concerns HEp-2. Nature of the experiment: Growth inhibition of human Hep2 cells at 50 uM after 48 hrs by sulpharhodamine B assay. The following applies: HEp-2, 48 h, read-out: GI. Put shortly:
as §1

For experiment [17], the system named is HL-60. Nature of the experiment: Induction of apoptosis in human HL60 cells assessed as loss of mitochondrial membrane potential at 5 uM after 24 hrs by rodamine-123 staining-based flow cytometric analysis (reference value: 6%). (In general: Flow cytometry measures light scatter and fluorescence of single cells or particles in a stream.)

As to `C=C[C@@](C)(/C=C/c1ccc(OC)cc1)CCC=C(C)C`, the inhibition of growth at 50 µM in experiment [1] worked out at 12%; in [4], 37%; in experiment [6], 44%; in experiment [9] it was 18%; in experiment [10] it was 30%; in [12], 45%. For the same compound, the results for the inhibition of growth at 50 µM in experiment [13] and in experiment [16] were 43% and 40%, respectively. Also, the inhibition of growth at 30 µM in experiment [2] turned out to be 22%; in experiment [3], 29%; in experiment [5] it was 28%; in experiment [7], 29%; in experiment [8], 34%; in [11], 23%. In addition, the inhibition of growth at 30 µM in experiment [14] turned out to be 37%; in experiment [15] it was 31%.
Turning to `CC[C@@]1(O)C(=O)OCc2c1cc1n(c2=O)Cc2cc3ccccc3nc2-1` [CAMPTOTHECIN], the Activity in experiment [17] is given as 55.5%.
Regarding `CC(C)=CCC[C@@](C)(/C=C/c1ccc(N)cc1)/C=C/c1ccc(O)cc1`, the inhibition of growth at 50 µM in experiment [1] was found to be 57%; in experiment [4] it was 16%; in [6], 59%; in experiment [9] it was 48%; in [10], 28%; in experiment [12] it was 51%. For the same compound, the results for the inhibition of growth at 50 µM in [13] and in experiment [16] were 27% and 46%, respectively. Also, the inhibition of growth at 30 µM in [2] is 32%; in [3] it was 32%; in [5], 5%; in experiment [7], 8%; in experiment [8] it was 33%; in [11], 14%. The inhibition of growth at 30 µM amounted to 28% in [14] and 15% in experiment [15].
With `C=C[C@@](C)(/C=C/c1ccc(OC(=O)CCCCCCCCC)cc1)CCC=C(C)C`, the inhibition of growth at 50 µM stood at 48% in [1]; 42% in experiment [4]; 50% in experiment [6]; 10% in [9]; 52% in experiment [10]; 52% in experiment [12]. The inhibition of growth at 50 µM came to 50% in experiment [13] and 30% in experiment [16]. Also, the inhibition of growth at 30 µM came to 16% in [2]; 39% in experiment [3]; 24% in experiment [5]; 29% in experiment [7]; 33% in [8]; 22% in experiment [11]. Also, the inhibition of growth at 30 µM in experiment [14] turned out to be 12%; in [15], 27%.
`CC[C@](C)(CCCC(C)C)CCc1ccc(O)c(I)c1`: the inhibition of growth at 50 µM in experiment [1] stood at 12%; in experiment [4] it was 11%; in experiment [6] it was 8%; in [9], 40%; in experiment [10], 21%; in [12] it was 58%. Moreover, the inhibition of growth at 50 µM in experiment [13] was determined as 43%.
As for `C=C[C@@](C)(/C=C/c1ccc(OC(=O)CCCCCCC)cc1)CCC=C(C)C`, the inhibition of growth at 50 µM in [1] came to 15%; in [4] it was 42%; in experiment [6], 22%; in [9], 12%; in experiment [10], 51%; in [12], 62%. For the same compound, the inhibition of growth at 50 µM in experiment [13] is 53%.
For the compound `C=C[C@@](C)(/C=C/c1ccc(OC(=O)CCCCCCCCCCCCCCC)cc1)CCC=C(C)C`, the inhibition of growth at 50 µM came to 61% in [1]; 64% in [4]; 62% in experiment [6]; 24% in [9]; 54% in [10]; 62% in experiment [12]. For the same compound, the inhibition of growth at 50 µM in experiment [13] was 51%.
